Data taken from ChEMBL document CHEMBL1139955, “C(4)-alkyl substituted furanyl cyclobutenediones as potent, orally bioavailable CXCR2 and CXCR1 receptor antagonists” (Bioorg Med Chem Lett, 2007).

Columns and labels:
[1] = target: T1, C-X-C chemokine receptor type 2 (Homo sapiens, UniProt P25025); test: Displacement of [125I]IL8 from human CXCR2 expressed in CHO cells by SPA; assay type: cell-based
T1 sequence (P25025 whole entry): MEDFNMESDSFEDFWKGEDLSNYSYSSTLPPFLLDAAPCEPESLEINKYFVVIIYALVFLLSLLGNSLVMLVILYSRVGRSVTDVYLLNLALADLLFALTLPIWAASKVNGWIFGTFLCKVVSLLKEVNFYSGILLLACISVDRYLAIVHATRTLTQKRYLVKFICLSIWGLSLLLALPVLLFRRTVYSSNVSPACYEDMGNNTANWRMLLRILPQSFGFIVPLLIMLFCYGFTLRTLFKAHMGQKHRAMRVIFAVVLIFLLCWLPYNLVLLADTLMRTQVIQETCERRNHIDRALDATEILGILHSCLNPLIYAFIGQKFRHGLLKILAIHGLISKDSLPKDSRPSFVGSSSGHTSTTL

[2] = target: T2, C-X-C chemokine receptor type 1 (Homo sapiens, UniProt P25024); test: Displacement of [125I]IL8 from human CXCR1 expressed in CHO cells by SPA; assay type: cell-based
T2 sequence (P25024 whole entry): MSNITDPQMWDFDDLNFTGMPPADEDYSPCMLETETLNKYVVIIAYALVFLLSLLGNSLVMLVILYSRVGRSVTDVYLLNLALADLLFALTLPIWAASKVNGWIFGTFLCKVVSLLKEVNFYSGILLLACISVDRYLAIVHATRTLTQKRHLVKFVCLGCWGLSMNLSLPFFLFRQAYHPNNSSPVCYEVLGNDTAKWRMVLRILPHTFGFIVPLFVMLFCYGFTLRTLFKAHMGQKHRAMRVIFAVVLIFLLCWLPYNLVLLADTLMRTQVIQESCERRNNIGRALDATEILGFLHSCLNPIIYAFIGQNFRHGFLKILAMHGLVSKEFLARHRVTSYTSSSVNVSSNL

[3] = AUC in rat at 10 mg/kg, po after 6 hrs; assay type: ADME, organism-based; set-up: time < 6 hr, dose 10 mg/kg, route oral; conditions: plasma
Neutrophil [4] = test: Inhibition of GROalpha-induced migration of human neutrophils by chemotaxis assay; assay type: functional, cell-based
How it was run: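 Human neutrophil migration stimulated with 30 nM Gro-α; IC50 determined.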

Neutrophil [5] = test: Inhibition of IL8-induced migration of human neutrophils by chemotaxis assay; assay type: functional, cell-based
How it was run: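 Human neutrophil migration stimulated with 3 nM IL-8; IC50 determined.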

Rattus norvegicus = organism: Rattus norvegicus; test: Antiinflammatory activity against rat model of lipopolysaccharide-induced pulmonary inflammation; assay type: functional
Mus musculus = organism: Mus musculus; test: Antiinflammatory activity against mouse model of cigarette smoke-induced neutrophilic inflammation; assay type: functional
[6] = Cmax in rat at 10 mg/kg, po after 6 hrs; assay type: ADME, organism-based; set-up: dose 10 mg/kg, route oral; conditions: in vivo
[7] = AUC in mouse at 25 mg/kg, po after 7 hrs; assay type: ADME, organism-based; set-up: time < 7 hr, dose 25 mg/kg, route oral; conditions: plasma
[8] = Cmax in dog at 2 mg/kg, po after 48 hrs; assay type: ADME, organism-based, Canis lupus familiaris; set-up: dose 2 mg/kg, route oral; conditions: in vivo
[9] = Cmax in mouse at 25 mg/kg, po after 7 hrs; assay type: ADME, organism-based; set-up: dose 25 mg/kg, route oral; conditions: in vivo
[10] = AUC in monkey at 3 mg/kg, po after 48 hrs; assay type: ADME, organism-based, Macaca mulatta; set-up: time < 48 hr, dose 3 mg/kg, route oral; conditions: rhesus monkey, plasma
[11] = Cmax in monkey at 3 mg/kg, po after 48 hrs; assay type: ADME, organism-based, Macaca mulatta; set-up: dose 3 mg/kg, route oral; conditions: rhesus monkey, in vivo
[12] = AUC in dog at 2 mg/kg, po after 48 hrs; assay type: ADME, organism-based, Canis lupus familiaris; set-up: time < 48 hr, dose 2 mg/kg, route oral; conditions: plasma

SMILES: CC[C@@H](Nc1c(Nc2cccc(C(=O)N(C)C)c2O)c(=O)c1=O)c1sccc1C
- Ki [1]: 10 nM
- Ki [2]: 123 nM

SMILES: CC[C@@H](Nc1c(Nc2cccc(C(=O)N(C)C)c2O)c(=O)c1=O)c1cc(C)co1
- Ki [1]: 4 nM
- Ki [2]: 9 nM
- AUC at 6 h [3]: 32.6 µM·h

SMILES: CCc1ccoc1[C@@H](CC)Nc1c(Nc2cccc(C(=O)N(C)C)c2O)c(=O)c1=O
- Ki [1]: 25 nM
- Ki [2]: 379 nM

SMILES: CCc1coc([C@@H](CC)Nc2c(Nc3cccc(C(=O)N(C)C)c3O)c(=O)c2=O)c1
- Ki [1]: 1 nM
- Ki [2]: 7 nM
- AUC at 6 h [3]: 17.4 µM·h

SMILES: CCCCc1coc([C@@H](CC)Nc2c(Nc3cccc(C(=O)N(C)C)c3O)c(=O)c2=O)c1
- Ki [1]: 2 nM
- Ki [2]: 34 nM

SMILES: CC[C@@H](Nc1c(Nc2cccc(C(=O)N(C)C)c2O)c(=O)c1=O)c1cc(CCCCN2CCOCC2)co1
- Ki [1]: 9 nM
- Ki [2]: 14 nM

SMILES: CC[C@@H](Nc1c(Nc2cccc(C(=O)N(C)C)c2O)c(=O)c1=O)c1cc(C(C)C)co1
- IC50 [1]: 1.3 nM
- Ki [1]: 1 nM
- IC50 [2]: 7.3 nM
- Ki [2]: 3 nM
- IC50 (Neutrophil [4]): 0.5 nM
- IC50 (Neutrophil [5]): 37 nM
- ED50 (Rattus norvegicus): 0.9 mg/kg
- ED50 (Mus musculus): 1 mg/kg
- AUC at 6 h [3]: 5.4 µM·h
- Cmax [6]: 3.8 µM
- AUC at 7 h [7]: 4.6 µM·h
- Cmax [8]: 5.3 µM
- Cmax [9]: 4.6 µM
- AUC at 48 h [10]: 4.2 µM·h
- Cmax [11]: 0.38 µM
- AUC at 48 h [12]: 7.1 µM·h

SMILES: CCC(CC)c1coc([C@@H](CC)Nc2c(Nc3cccc(C(=O)N(C)C)c3O)c(=O)c2=O)c1
- Ki [1]: 0.8 nM
- Ki [2]: 30 nM

SMILES: CC[C@@H](Nc1c(Nc2cccc(C(=O)N(C)C)c2O)c(=O)c1=O)c1cc(C2CCCC2)co1
- Ki [1]: 3 nM
- Ki [2]: 53 nM

SMILES: CC[C@@H](Nc1c(Nc2cccc(C(=O)N(C)C)c2O)c(=O)c1=O)c1cc(C2CCCCC2)co1
- Ki [1]: 4 nM
- Ki [2]: 283 nM

SMILES: CC(C)c1coc([C@@H](C)Nc2c(Nc3cccc(C(=O)N(C)C)c3O)c(=O)c2=O)c1
- Ki [1]: 2 nM
- Ki [2]: 50 nM

SMILES: CC(C)c1coc([C@H](Nc2c(Nc3cccc(C(=O)N(C)C)c3O)c(=O)c2=O)C(C)C)c1
- Ki [1]: 4 nM
- Ki [2]: 11 nM

SMILES: CC(C)c1coc([C@H](Nc2c(Nc3cccc(C(=O)N(C)C)c3O)c(=O)c2=O)C2CC2)c1
- Ki [1]: 3 nM
- Ki [2]: 10 nM

SMILES: CC(C)c1coc([C@H](Nc2c(Nc3cccc(C(=O)N(C)C)c3O)c(=O)c2=O)C(C)(C)C)c1
- Ki [1]: 4 nM
- Ki [2]: 14 nM

SMILES: CC[C@@H](Nc1c(Nc2cccc(C(=O)N(C)C)c2O)c(=O)c1=O)c1cc(C)cs1
- Ki [1]: 5 nM
- Ki [2]: 24 nM

SMILES: CC[C@@H](Nc1c(Nc2cccc(C(=O)N(C)C)c2O)c(=O)c1=O)c1cc(C(C)(C)C)co1
- Ki [1]: 4 nM
- Ki [2]: 10 nM

SMILES: CCC(C)c1coc([C@@H](CC)Nc2c(Nc3cccc(C(=O)N(C)C)c3O)c(=O)c2=O)c1 (some centres undefined)
- Ki [1]: 0.6 nM
- Ki [2]: 7.6 nM

SMILES: CC[C@@H](Nc1c(Nc2cccc(C(=O)N(C)C)c2O)c(=O)c1=O)c1ccc(C)s1
- Ki [1]: 5 nM
- Ki [2]: 146 nM

SMILES: CC(C)c1coc([C@H](Nc2c(Nc3cccc(C(=O)N(C)C)c3O)c(=O)c2=O)C(F)(F)F)c1
- Ki [1]: 6 nM
- Ki [2]: 16 nM
